# Assay results from PMC4775349 (Chemical communications (Cambridge, England), 2016).
# Target: T1, His6-Te2FT (Thermosynechococcus vestitus, UniProt Q8DK72)
# T1 sequence (Q8DK72 1-293): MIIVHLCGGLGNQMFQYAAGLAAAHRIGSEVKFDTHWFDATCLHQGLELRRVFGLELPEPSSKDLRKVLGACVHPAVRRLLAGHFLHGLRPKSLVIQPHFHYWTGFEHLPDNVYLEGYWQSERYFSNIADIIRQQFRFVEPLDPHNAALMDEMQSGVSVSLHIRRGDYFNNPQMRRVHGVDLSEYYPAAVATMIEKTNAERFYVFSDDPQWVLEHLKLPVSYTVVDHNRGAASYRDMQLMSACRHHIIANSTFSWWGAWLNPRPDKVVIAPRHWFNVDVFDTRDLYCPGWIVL
# Assay: HPLC-based fucosyltransferase kinetics
# Format: biochemical
# Settings: α1–2-fucosyltransferase activity; acceptor; donor GDP-fucose
# Procedure, shortened: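 Enzyme is N-His6-tagged Te2FT from the pET15b vector, expressed in E. coli at 16 °C for 20 h with shaking at 120 rpm. It was purified on a Ni2+ column and quantified by bicinchoninic acid assay. Apparent kinetic parameters (kcat, KM, kcat/KM) were determined for α1–2-fucosyltransferase activity. The acceptor was Galβ1–3GlcNAcβ2AA and the donor was GDP-fucose.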
substance,measurement,value
Galβ1–3GlcNAcβ2AA,Km,790 ± 110 µM
